Results from ChEMBL document CHEMBL2029310 (Bioorg Med Chem Lett, 2012).
Values belong to the compound of their own block, whether it stands above or below them. Activity calls are given as the source filed them. The calls are words filed in the database; no cut-off is given here.

How the values were obtained:
[1] = molecular target: T1, Rap guanine nucleotide exchange factor 4 (Homo sapiens, UniProt Q8WZA2); assay: Competitive inhibition of Epac2 using fluorescent nucleotide analog 8-NBD-cAMP by fluorescence analysis
Target sequence in this assay (Q8WZA2 whole entry): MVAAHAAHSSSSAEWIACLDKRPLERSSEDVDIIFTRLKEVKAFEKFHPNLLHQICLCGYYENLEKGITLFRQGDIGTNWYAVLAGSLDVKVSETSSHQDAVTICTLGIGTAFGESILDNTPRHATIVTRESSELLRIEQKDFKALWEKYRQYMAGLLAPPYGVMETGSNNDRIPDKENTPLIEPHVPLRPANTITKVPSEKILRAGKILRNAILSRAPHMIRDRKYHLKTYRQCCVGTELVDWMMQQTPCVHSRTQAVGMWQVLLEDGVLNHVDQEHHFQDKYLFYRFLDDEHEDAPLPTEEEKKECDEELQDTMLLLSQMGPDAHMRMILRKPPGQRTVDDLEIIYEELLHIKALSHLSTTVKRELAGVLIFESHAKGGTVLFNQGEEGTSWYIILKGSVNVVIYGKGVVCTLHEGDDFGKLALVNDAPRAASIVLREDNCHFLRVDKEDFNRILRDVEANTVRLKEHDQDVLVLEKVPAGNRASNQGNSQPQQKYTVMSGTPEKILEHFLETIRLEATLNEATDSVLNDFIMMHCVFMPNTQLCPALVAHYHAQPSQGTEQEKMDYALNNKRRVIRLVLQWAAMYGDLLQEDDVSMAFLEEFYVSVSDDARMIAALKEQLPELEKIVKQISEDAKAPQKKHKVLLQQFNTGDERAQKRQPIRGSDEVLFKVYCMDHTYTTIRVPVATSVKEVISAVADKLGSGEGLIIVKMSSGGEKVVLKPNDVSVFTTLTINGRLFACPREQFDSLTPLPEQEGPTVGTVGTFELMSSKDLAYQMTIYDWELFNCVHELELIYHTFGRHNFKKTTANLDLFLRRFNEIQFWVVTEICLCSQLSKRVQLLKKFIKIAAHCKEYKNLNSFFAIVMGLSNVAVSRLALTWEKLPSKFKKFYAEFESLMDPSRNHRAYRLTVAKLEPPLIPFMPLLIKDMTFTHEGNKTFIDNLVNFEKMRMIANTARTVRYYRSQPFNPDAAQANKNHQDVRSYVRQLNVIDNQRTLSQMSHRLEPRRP

[2] = Inhibition of PKA type1 activation at 25 uM
[3] = Inhibition of PKA type2 activation at 25 uM
[4] = molecular target: T1, Rap guanine nucleotide exchange factor 4; assay: Inhibition of cAMP-mediated recombinant Epac2 GEF activity at 25 uM by fluorescence analysis in presence of cAMP
Target sequence in this assay (Q8WZA2 whole entry, looked up): as the sequence (Q8WZA2 whole entry) above

[5] = molecular target: T2, Rap guanine nucleotide exchange factor 3 (Homo sapiens) (UniProt O95398); assay: Inhibition of recombinant Epac1-mediated Akt phosphorylation at T308 expressed in 007-AM-stimulated HEK293 cells at 10 uM administered 5 mins prior to 007-AM by Western blot analysis; type: cell-based
T2 sequence (whole entry): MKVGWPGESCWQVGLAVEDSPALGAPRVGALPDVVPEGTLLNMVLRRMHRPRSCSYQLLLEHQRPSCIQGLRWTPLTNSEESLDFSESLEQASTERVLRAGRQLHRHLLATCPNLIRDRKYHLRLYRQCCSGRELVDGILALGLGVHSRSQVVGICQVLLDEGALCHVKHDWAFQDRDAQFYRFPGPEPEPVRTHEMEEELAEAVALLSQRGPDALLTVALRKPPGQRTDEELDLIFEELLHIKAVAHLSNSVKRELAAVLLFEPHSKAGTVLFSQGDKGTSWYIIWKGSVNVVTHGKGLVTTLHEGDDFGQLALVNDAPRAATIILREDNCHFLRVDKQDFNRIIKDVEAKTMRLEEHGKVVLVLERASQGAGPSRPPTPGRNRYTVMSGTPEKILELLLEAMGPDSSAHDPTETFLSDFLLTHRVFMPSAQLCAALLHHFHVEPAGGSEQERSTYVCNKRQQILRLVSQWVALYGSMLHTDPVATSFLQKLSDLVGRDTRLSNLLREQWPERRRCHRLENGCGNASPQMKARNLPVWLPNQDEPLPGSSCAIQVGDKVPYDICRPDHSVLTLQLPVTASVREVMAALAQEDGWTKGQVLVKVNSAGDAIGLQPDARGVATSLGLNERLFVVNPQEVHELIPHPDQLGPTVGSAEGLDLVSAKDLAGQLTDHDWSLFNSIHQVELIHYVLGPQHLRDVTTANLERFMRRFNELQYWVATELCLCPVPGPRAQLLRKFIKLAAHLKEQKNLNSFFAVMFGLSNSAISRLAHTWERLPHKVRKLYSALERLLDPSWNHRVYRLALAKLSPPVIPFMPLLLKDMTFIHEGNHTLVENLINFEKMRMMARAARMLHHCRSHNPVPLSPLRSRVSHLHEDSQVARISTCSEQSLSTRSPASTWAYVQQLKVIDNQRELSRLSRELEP
How it was run: (§1)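 HEK293/Epac1 or HEK293/Epac2 cells were pretreated, or not, with 10 μM antagonist for 5 min. They were then stimulated with 10 μM 007-AM, the membrane-permeable Epac-selective agonist. Cell lysates were immunoblotted with PKB antibodies specific for phospho-Ser473 and phospho-Thr308.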

[6] = molecular target: T2, Rap guanine nucleotide exchange factor 3 (Homo sapiens); assay: Inhibition of recombinant Epac1-mediated Akt phosphorylation at S473 expressed in 007-AM-stimulated HEK293 cells at 10 uM administered 5 mins prior to 007-AM by Western blot analysis; type: cell-based; how it was run: as §1
[7] = molecular target: T1, Rap guanine nucleotide exchange factor 4; assay: Inhibition of recombinant Epac2-mediated Akt phosphorylation at T308 expressed in 007-AM-stimulated HEK293 cells at 10 uM administered 5 mins prior to 007-AM by Western blot analysis; type: cell-based; how it was run: as §1
Target sequence in this assay (Q8WZA2 whole entry, looked up): as the sequence (Q8WZA2 whole entry) above

[8] = molecular target: T1, Rap guanine nucleotide exchange factor 4; assay: Inhibition of recombinant Epac2-mediated Akt phosphorylation at S473 expressed in 007-AM-stimulated HEK293 cells at 10 uM administered 5 mins prior to 007-AM by Western blot analysis; type: cell-based; how it was run: as §1
Target sequence in this assay (Q8WZA2 whole entry, looked up): as the sequence (Q8WZA2 whole entry) above

[9] = molecular target: T2, Rap guanine nucleotide exchange factor 3 (Homo sapiens); assay: Inhibition of Epac1 at 25 uM in presence of equal molar concentration of cAMP
[10] = molecular target: T1, Rap guanine nucleotide exchange factor 4; assay: Inhibition of Epac2 at 25 uM in presence of equal molar concentration of cAMP
Target sequence in this assay (Q8WZA2 whole entry, looked up): as the sequence (Q8WZA2 whole entry) above

[11] = molecular target: T2, Rap guanine nucleotide exchange factor 3 (Homo sapiens); assay: Inhibition of recombinant Epac1-mediated Rap1-GDP exchange activity at 25 uM by fluorescence analysis in presence of cAMP

SMILES: N#Cc1c(C2CCCCC2)nc(SCC(=O)O)[nH]c1=O
IC50 [1]: > 300 µM

SMILES: N#Cc1c(C2CCCCC2)nc(SCC(=O)Nc2ccccc2)[nH]c1=O
IC50 [1]: > 300 µM

SMILES: N#Cc1c(C2CCCCC2)nc(Nc2ccc(Cl)cc2)[nH]c1=O
IC50 [1]: > 300 µM

SMILES: O=S(=O)(NCCNC/C=C/c1ccc(Br)cc1)c1cccc2cnccc12
inhibition [2]: Active
inhibition [3]: Active

SMILES: Cc1ccc(C)c(CSc2nc(C3CCNCC3)c(C#N)c(=O)[nH]2)c1
IC50 [1]: > 300 µM

SMILES: Cc1ccc(CSc2nc(C3CCCCC3)c(C#N)c(=O)[nH]2)cc1
IC50 [1]: 38.7 µM

SMILES: Cc1cc(C)c(CSc2nc(C3CCCCC3)c(C#N)c(=O)[nH]2)c(C)c1
IC50 [1]: 11.6 µM

SMILES: Cc1ccc(C)c(CSc2nc(C(C)C)c(C#N)c(=O)[nH]2)c1
IC50 [1]: 12.7 µM

SMILES: Cc1cc(C)c(NC(=O)CSc2nc(C3CCCCC3)c(C#N)c(=O)[nH]2)c(C)c1
IC50 [1]: > 300 µM

SMILES: N#Cc1c(C2CCCCC2)nc(S)[nH]c1=O
IC50 [1]: > 300 µM

SMILES: N#Cc1c(C2CCCCC2)nc(Nc2ccccc2)[nH]c1=O
IC50 [1]: > 300 µM

SMILES: Cc1ccc(C)c(CSc2nc(C3CCCC3)c(C#N)c(=O)[nH]2)c1
IC50 [1]: 5.9 µM
inhibition [4]: Active
inhibition [11]: Active
inhibition [2]: inactive
inhibition [3]: inactive
inhibition [5]: Active
inhibition [6]: Active
inhibition [7]: Active
inhibition [8]: Active

Next, values leading:

IC50 [1]: 7 µM
SMILES: Cc1cc(C)cc(CSc2nc(C3CCCCC3)c(C#N)c(=O)[nH]2)c1

IC50 [1]: > 300 µM
SMILES: Cc1ccc(NC(=O)CSc2nc(C3CCCCC3)c(C#N)c(=O)[nH]2)cc1

IC50 [1]: 4 µM
inhibition [4]: Active
inhibition [2]: inactive
inhibition [3]: inactive
inhibition [5]: Active
inhibition [6]: Active
inhibition [7]: Active
inhibition [8]: Active
SMILES: Cc1ccc(C)c(CSc2nc(C3CC3)c(C#N)c(=O)[nH]2)c1

IC50 [1]: 15.7 µM
SMILES: Cc1ccc(CSc2nc(C3CCCCC3)c(C#N)c(=O)[nH]2)c(C)c1

IC50 [1]: 30.5 µM
SMILES: N#Cc1c(C2CCCCC2)nc(SCc2ccccc2)[nH]c1=O

IC50 [1]: 127 µM
SMILES: Cc1ccc(C)c(CSc2nc(C3CCN(C)CC3)c(C#N)c(=O)[nH]2)c1

inhibition [9]: Active
inhibition [10]: Active
IC50 [1]: 8.4 µM
inhibition [2]: inactive
inhibition [3]: inactive
SMILES: Cc1ccc(C)c(CSc2nc(C3CCCCC3)c(C#N)c(=O)[nH]2)c1
